This is an account of results in ChEMBL document CHEMBL3576799, “Aranciamycins I and J, Antimycobacterial Anthracyclines from an Australian Marine-Derived Streptomyces sp” (J Nat Prod, 2015).

One assay concerns Candida albicans. Put plainly: Antifungal activity against Candida albicans ATCC 90028 after 48 hrs by spectrophotometric analysis. In kind it is functional, organism-based. The conditions noted are these: ATCC 90028, 48 h.
In another assay the test system is Escherichia coli. Put plainly: Antibacterial activity against Escherichia coli ATCC 11775 after 24 hrs by spectrophotometric analysis. The format is functional, organism-based. The conditions noted are these: DSM 30083 = JCM 1649 = ATCC 11775, 24 h.
The next assay concerns SW-620. Put plainly: Cytotoxicity against human SW620 cells assessed as growth inhibition after 48 hrs by MTT assay. The note with it: SW-620, 48 h. In kind it is functional, cell-based. An outline of the steps: (§1)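 Modified MTT assay on adherent human cancer lines: SW620 (epithelial-like colorectal carcinoma), NCI-H460 (epithelial-like lung carcinoma), KB-3-1 (epithelial-like cervix carcinoma) and HepG2 (hepatocellular carcinoma). Output given as IC50.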
(In general: Tetrazolium assays rely on reduction of a dye to a coloured formazan, in cell work by metabolically active cells.)

In the next assay the test system is NCI-H460. Put plainly: Cytotoxicity against human NCI-H460 cells assessed as growth inhibition after 48 hrs by MTT assay. The note with it: NCI-H460, 48 h. In kind it is functional, cell-based. In short, it runs like this: as §1
For a further assay, the system named is Pseudomonas aeruginosa. Put plainly: Antibacterial activity against Pseudomonas aeruginosa ATCC 10145 after 24 hrs by spectrophotometric analysis. The note with it: ATCC 10145, 24 h. In kind it is functional, organism-based.
The subject of a further assay is HepG2. Put plainly: Cytotoxicity against human HepG2 cells assessed as growth inhibition after 48 hrs by MTT assay. In kind it is functional, cell-based. The conditions noted are these: HepG2, 48 h. In short, it runs like this:
as §1

The subject of a further assay is Bacillus spizizenii. Put plainly: Antibacterial activity against Bacillus subtilis ATCC 6633 after 24 hrs by spectrophotometric analysis. The format is functional, organism-based. The conditions noted are these: ATCC 6633, 24 h.
The test system of assay [1] is Staphylococcus aureus. Put plainly: Antibacterial activity against Staphylococcus aureus ATCC 9144 after 24 hrs by spectrophotometric analysis. The format is functional, organism-based. The conditions noted are these: ATCC 9144, 24 h.
For assay [2], the system named is Staphylococcus aureus. Put plainly: Antibacterial activity against Staphylococcus aureus ATCC 25923 after 24 hrs by spectrophotometric analysis. The format is functional, organism-based. The note with it: ATCC 25923, 24 h.
Assay [3] is described as follows: Cytotoxicity against human KB-3-1 cells assessed as growth inhibition after 48 hrs by MTT assay. The format is functional, cell-based. The note with it: KB 3-1, 48 h. An outline of the steps:
as §1

In the next assay the test system is Bacillus subtilis. Put plainly: Antibacterial activity against Bacillus subtilis ATCC 6051 after 24 hrs by spectrophotometric analysis. In kind it is functional, organism-based. The conditions noted are these: ATCC 6051, 24 h.

≈ marks a conversion by molar mass, not a printed value. Where only a bound is given, the exact number is not on record here.

What is called IC50 is the concentration that gives 50% inhibition. As usually defined, the MIC is the lowest concentration found to suppress growth. A low value points to a more susceptible organism. Turning to `CO[C@H]1[C@H](O[C@H]2C[C@](C)(O)C(=O)c3cc4c(c(O)c32)C(=O)c2c(O)cccc2C4=O)O[C@@H](C)[C@H](O)[C@H]1O`, the IC50 with Candida albicans was greater than 30 µM; in the assay with Escherichia coli it was greater than 30 µM; in the assay on SW-620, 10 µM; in the assay with NCI-H460 it was greater than 30 µM; in the assay with Pseudomonas aeruginosa it was greater than 30 µM; in the assay with HepG2, 12 µM. Also, the IC50 with Bacillus spizizenii was 2.8 µM; in the assay on Staphylococcus aureus [1], greater than 30 µM; in the assay on Staphylococcus aureus [2] it was greater than 30 µM; in assay [3] it was greater than 30 µM; with Bacillus subtilis it was 2.4 µM. Besides, the minimal inhibitory concentration (MIC) in the assay with Candida albicans is greater than 30 µM; against Escherichia coli it was greater than 30 µM; against Pseudomonas aeruginosa, greater than 30 µM; against Bacillus spizizenii, 7.5 µM (≈ 3.86 µg/mL); against Staphylococcus aureus [1] it was greater than 30 µM; in the assay on Staphylococcus aureus [2], greater than 30 µM. Besides, the MIC with Bacillus subtilis amounted to 7.2 µM (≈ 3.7 µg/mL).
In the case of `CO[C@H]1[C@H](O[C@@H]2c3c(cc4c(c3O)C(=O)c3c(O)cccc3C4=O)C(=O)[C@@](C)(O)[C@H]2OC)O[C@@H](C)[C@H](O)[C@H]1O` [ARANCIAMYCIN], the IC50 with Candida albicans is greater than 30 µM; with Escherichia coli, greater than 30 µM; with SW-620, greater than 30 µM; in the assay on NCI-H460, greater than 30 µM; in the assay with Pseudomonas aeruginosa it was greater than 30 µM; in the assay on HepG2 it was 18 µM. The IC50 in the assay with Bacillus spizizenii is 5.8 µM; in the assay on Staphylococcus aureus [1] it was greater than 30 µM; with Staphylococcus aureus [2] it was greater than 30 µM; in assay [3] it was greater than 30 µM; in the assay with Bacillus subtilis it was 6 µM. The minimal inhibitory concentration (MIC) with Candida albicans was greater than 30 µM; with Escherichia coli, greater than 30 µM; in the assay on Pseudomonas aeruginosa, greater than 30 µM; against Bacillus spizizenii, 15 µM (≈ 8.17 µg/mL); against Staphylococcus aureus [1], greater than 30 µM; in the assay with Staphylococcus aureus [2] it was greater than 30 µM. This compound also returned an MIC against Bacillus subtilis of 15 µM (≈ 8.17 µg/mL).
As for `C[C@@H]1O[C@@H](O[C@H]2C[C@](C)(O)Cc3cc4c(c(O)c32)C(=O)c2c(O)cccc2C4=O)[C@H](O)[C@H](O)[C@H]1O`, the IC50 was greater than 30 µM in the assay on Candida albicans; greater than 30 µM in the assay with Escherichia coli; 7.5 µM in the assay with SW-620; 9 µM with NCI-H460; greater than 30 µM with Pseudomonas aeruginosa; 12 µM in the assay on HepG2. The IC50 in the assay on Bacillus spizizenii was 3 µM; with Staphylococcus aureus [1], greater than 30 µM; with Staphylococcus aureus [2] it was greater than 30 µM; in assay [3], greater than 30 µM; in the assay with Bacillus subtilis, 1.1 µM. The MIC with Candida albicans was greater than 30 µM; with Escherichia coli, greater than 30 µM; against Pseudomonas aeruginosa it was greater than 30 µM; with Bacillus spizizenii, 7.5 µM (≈ 3.65 µg/mL); in the assay on Staphylococcus aureus [1], greater than 30 µM; in the assay with Staphylococcus aureus [2], greater than 30 µM. In the assay on Bacillus subtilis, this compound showed an MIC of 3.7 µM (≈ 1.8 µg/mL).
Turning to `CO[C@H]1[C@H](O[C@H]2C[C@](C)(O)Cc3cc4c(c(O)c32)C(=O)c2c(O)cccc2C4=O)O[C@@H](C)[C@H](O)[C@H]1O`, the IC50 with Candida albicans, in the assay on Escherichia coli, with SW-620, with NCI-H460, with Pseudomonas aeruginosa and in the assay on HepG2 was greater than 30 µM in each case. Besides, the IC50 with Bacillus spizizenii was 2.4 µM; in the assay with Staphylococcus aureus [1], greater than 30 µM; in the assay with Staphylococcus aureus [2] it was greater than 30 µM; in assay [3], greater than 30 µM; with Bacillus subtilis it was 2.8 µM. The MIC is greater than 30 µM in the assay on Candida albicans; greater than 30 µM against Escherichia coli; greater than 30 µM against Pseudomonas aeruginosa; 7.5 µM (≈ 3.75 µg/mL) in the assay on Bacillus spizizenii; greater than 30 µM in the assay with Staphylococcus aureus [1]; greater than 30 µM in the assay on Staphylococcus aureus [2]. It took 7.5 µM (≈ 3.75 µg/mL) to inhibit growth in the assay on Bacillus subtilis (MIC).
